According to ChEMBL document CHEMBL1147890, “Synthesis of the new pseudo-symmetrical tamoxifen derivatives and their anti-tumor activity” (Bioorg Med Chem Lett, 2007):
pIC50: −log10 of the molar value. Calls of active or inactive are those of the source. The calls are words filed in the database; no cut-off is given here.

Columns and labels:
HL-60 [1] = experiment: Antitumor activity against HL60 cells after 3 hrs by MTT assay; type: functional, cell-based; conditions: Homo sapiens, HL-60, 3 h
Procedure, shortened: (§1)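 HL-60 human acute promyelocytic leukemia cells exposed for 0–6 h at final 2.5, 5, 7.5 and 10 µM. Viability read by MTT (mitochondrial succinic dehydrogenase reduces dye to formazan). Growth rate expressed against formazan absorbance at 0 h set to 1.0. SD, n = 5. IC50 taken as median growth-inhibitory concentration at 3 h or 6 h.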

HL-60 [2] = experiment: Antitumor activity against HL60 cells at 10 uM after 6 hrs by MTT assay; type: functional, Homo sapiens; procedure, shortened: as §1
HL-60 [3] = experiment: Antitumor activity against HL60 cells at 5 ug/ml after 4 hrs by MTT assay; type: functional, Homo sapiens
Procedure, shortened: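 HL-60 cells given 5 µg/mL. Viability measured by MTT formazan absorbance after 4 h and expressed relative to the 0 h reading.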

HL-60 [4] = experiment: Antitumor activity against HL60 cells at 5 uM after 6 hrs by MTT assay; type: functional, Homo sapiens; procedure, shortened: as §1
HL-60 [5] = experiment: Induction of apoptosis in HL60 cells assessed as DNA fragmentation at 9 uM by agarose gel electrophoresis; type: functional, cell-based; conditions: Homo sapiens
Procedure, shortened: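 Apoptosis versus necrosis judged by oligonucleosomal DNA cleavage on agarose gel electrophoresis. HL-60 cells treated 6 h at 9 µM final. Controls were medium only, tamoxifen, ethanol and actinomycin D.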

HL-60 [6] = experiment: Antitumor activity against HL60 cells at 7.5 uM after 6 hrs by MTT assay; type: functional, Homo sapiens; procedure, shortened: as §1
HL-60 [7] = experiment: Antitumor activity against HL60 cells after 6 hrs by MTT assay; type: functional, cell-based; conditions: Homo sapiens, HL-60, 6 h; procedure, shortened: as §1

pIC50 (HL-60 [1]) | pIC50 (HL-60 [7]) | Structure (SMILES) | Activity (HL-60 [2]) | Activity (HL-60 [3]) | Activity (HL-60 [4]) | Activity (HL-60 [5]) | Activity (HL-60 [6])
5.40 | 5.52 | CCC(=C(c1ccc(OCCN2CCCC2)cc1)c1ccc(OCCN2CCCC2)cc1)c1ccccc1 | >90% | >90% | >90% | Active | >90%
– | 5.30 | CCC(=C(c1ccc(OCCN2CCCCC2)cc1)c1ccc(OCCN2CCCCC2)cc1)c1ccccc1 | >80% | – | – | Active | >80%
